Measured values published in ChEMBL document CHEMBL1154945, “Decahydroisoquinoline derivatives as novel non-peptidic, potent and subtype-selective somatostatin sst(3) receptor antagonists” (Bioorg Med Chem Lett, 2010).

What was measured:
[1] = Ratio of drug level in brain to plasma in mouse at 3 mg/kg, po after 1 hr by LC-MS based method; assay type: ADME, organism-based; design: dose 3 mg/kg, route oral; details: brain and plasma
How it was run: (§1)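 Mice and rats dosed orally at 3 mg/kg with unlabelled drug; plasma and brain sampled 1 h after dosing and analysed by LC–MS (LOQ 0.4 ng/ml plasma, 2 ng/g brain); brain/plasma ratio calculated.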

[2] = target: Somatostatin receptor type 1 (Homo sapiens, UniProt P30872); test: Binding affinity to human SST1 receptor
[3] = Inhibition of CYP450; assay type: ADME
How it was run: (§2)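 Inhibition of the five principal human cytochrome P450 isoenzymes screened by a microplate-based, direct fluorometric assay.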

[4] = target: Somatostatin receptor type 3 (Mus musculus, UniProt P30935); test: Displacement of [125I]SRIF-28 from mouse recombinant SST3 receptor
How it was run: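 Radioligand binding on recombinant mouse sst3 receptors with 125I-SRIF28 as tracer; pKD reported, n = 3.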

[5] = organism: Homo sapiens; test: Selectivity for human SST3 over human SST4
[6] = organism: Homo sapiens; test: Selectivity for human SST3 over human SST2
[7] = target: T1, Alpha-1A adrenergic receptor (Homo sapiens, UniProt P35348); test: Binding affinity to Alpha-1A adrenergic receptor
T1 sequence (P35348 whole entry): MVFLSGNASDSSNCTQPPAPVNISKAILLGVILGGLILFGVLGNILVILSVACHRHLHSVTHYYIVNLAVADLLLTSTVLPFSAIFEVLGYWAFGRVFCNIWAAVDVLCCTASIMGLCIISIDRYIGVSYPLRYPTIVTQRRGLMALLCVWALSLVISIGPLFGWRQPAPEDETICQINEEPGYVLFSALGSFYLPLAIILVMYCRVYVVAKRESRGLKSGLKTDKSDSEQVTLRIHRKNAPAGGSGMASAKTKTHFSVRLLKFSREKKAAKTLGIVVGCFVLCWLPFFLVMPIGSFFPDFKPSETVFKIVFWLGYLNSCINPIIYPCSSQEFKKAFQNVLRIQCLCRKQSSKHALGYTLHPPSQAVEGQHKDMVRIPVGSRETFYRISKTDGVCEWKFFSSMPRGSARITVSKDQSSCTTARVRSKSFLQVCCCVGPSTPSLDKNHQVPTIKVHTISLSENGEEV

[8] = Apparent terminal half life in mouse plasma at 1 mg/kg, iv; assay type: ADME, organism-based; design: dose 1 mg/kg, route intravenous
How it was run: (§3)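 Unlabelled drug dosed intravenously at 1 mg/kg to mice and rats; plasma analysed by LC–MS (LOQ 0.4 ng/ml); apparent terminal half-life computed from plasma levels.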

[9] = organism: Homo sapiens; test: Selectivity for human SST3 over human SST1
[10] = target: T2, Somatostatin receptor type 3 (Homo sapiens, UniProt P32745); test: Binding affinity to human SST3 receptor
[11] = target: T2, Somatostatin receptor type 3; test: Antagonist activity at human recombinant SST3 receptor expressed in CHO cells assessed as inhibition of SRIF14-induced cAMP accumulation; assay type: functional, cell-based
How it was run: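 cAMP-based functional assay with human recombinant sst3 receptors expressed in CHO cells; test agent's antagonism of SRIF-14 response measured, pKB derived; n = 6.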

[12] = Apparent terminal half life in rat plasma at 1 mg/kg, iv; assay type: ADME, organism-based; design: dose 1 mg/kg, route intravenous; how it was run: as §3
[13] = target: Cytochrome P450 2D6 (Homo sapiens, UniProt P10635); test: Inhibition of CYP2D6; assay type: ADME; how it was run: as §2
[14] = Oral bioavailability in rat at 3 mg/kg; assay type: ADME, organism-based; details: in vivo
How it was run: (§4)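 Unlabelled drug given orally (3 mg/kg) and intravenously (1 mg/kg) to mice and rats; plasma quantified by LC–MS (LOQ 0.4 ng/ml); absolute bioavailability estimated from the two routes.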

[15] = Ratio of drug level in brain to plasma in rat at 3 mg/kg, po after 1 hr by LC-MS based method; assay type: ADME, organism-based; design: dose 3 mg/kg, route oral; details: brain and plasma; how it was run: as §1
[16] = target: Somatostatin receptor type 2 (Homo sapiens, UniProt P30874); test: Binding affinity to human SST2 receptor
[17] = Oral bioavailability in mouse at 3 mg/kg; assay type: ADME, organism-based; details: in vivo; how it was run: as §4
[18] = target: Somatostatin receptor type 5 (Homo sapiens, UniProt P35346); test: Binding affinity to human SST5 receptor
[19] = target: T3, 5-hydroxytryptamine receptor 2C (Homo sapiens, UniProt P28335); test: Binding affinity to 5HT2C receptor
T3 sequence (P28335 whole entry): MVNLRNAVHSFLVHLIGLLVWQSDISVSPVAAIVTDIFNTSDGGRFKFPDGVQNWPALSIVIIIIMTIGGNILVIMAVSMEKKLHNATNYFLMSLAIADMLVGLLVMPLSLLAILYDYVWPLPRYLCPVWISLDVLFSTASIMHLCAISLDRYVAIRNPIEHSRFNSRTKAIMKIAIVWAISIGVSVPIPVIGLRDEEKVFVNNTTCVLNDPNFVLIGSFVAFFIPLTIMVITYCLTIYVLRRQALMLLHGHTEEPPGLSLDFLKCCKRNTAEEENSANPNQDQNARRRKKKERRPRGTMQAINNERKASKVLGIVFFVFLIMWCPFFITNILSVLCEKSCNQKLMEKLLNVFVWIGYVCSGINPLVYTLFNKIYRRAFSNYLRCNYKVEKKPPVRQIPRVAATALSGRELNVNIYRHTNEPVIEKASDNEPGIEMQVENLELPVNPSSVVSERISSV

[20] = target: Somatostatin receptor type 1 (Rattus norvegicus, UniProt P28646); test: Displacement of [125I]SRIF-14 from rat cortex membrane SST1 receptor
[21] = target: Somatostatin receptor type 4 (Homo sapiens, UniProt P31391); test: Binding affinity to human SST4 receptor
[22] = organism: Homo sapiens; test: Selectivity for human SST3 over human SST5
[23] = target: Somatostatin receptor type 2 (Rattus norvegicus, UniProt P30680); test: Displacement of [125I]SRIF-14 from rat cortex membrane SST2 receptor
[24] = tested on: V79; test: Genotoxicity against chinese hamster V79 cells by micronucleus test; assay type: toxicity, cell-based, Cricetulus griseus
[25] = target: D(2) dopamine receptor (Homo sapiens, UniProt P14416); test: Binding affinity to dopamine D2 receptor
Sequence of D(2) dopamine receptor (P14416 whole entry): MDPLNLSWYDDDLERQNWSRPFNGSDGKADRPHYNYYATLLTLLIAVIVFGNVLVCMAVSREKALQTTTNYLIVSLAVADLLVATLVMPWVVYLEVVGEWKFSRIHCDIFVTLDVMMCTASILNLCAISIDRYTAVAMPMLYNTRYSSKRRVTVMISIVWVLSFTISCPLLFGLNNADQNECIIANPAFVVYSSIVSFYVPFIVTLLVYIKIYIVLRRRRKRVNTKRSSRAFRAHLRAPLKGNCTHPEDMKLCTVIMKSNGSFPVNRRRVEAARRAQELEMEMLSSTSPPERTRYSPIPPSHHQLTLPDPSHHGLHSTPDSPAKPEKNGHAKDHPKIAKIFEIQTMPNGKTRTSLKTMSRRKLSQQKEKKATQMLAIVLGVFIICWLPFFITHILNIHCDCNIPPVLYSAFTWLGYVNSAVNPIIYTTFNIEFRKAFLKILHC

T2 sequence (P32745 whole entry): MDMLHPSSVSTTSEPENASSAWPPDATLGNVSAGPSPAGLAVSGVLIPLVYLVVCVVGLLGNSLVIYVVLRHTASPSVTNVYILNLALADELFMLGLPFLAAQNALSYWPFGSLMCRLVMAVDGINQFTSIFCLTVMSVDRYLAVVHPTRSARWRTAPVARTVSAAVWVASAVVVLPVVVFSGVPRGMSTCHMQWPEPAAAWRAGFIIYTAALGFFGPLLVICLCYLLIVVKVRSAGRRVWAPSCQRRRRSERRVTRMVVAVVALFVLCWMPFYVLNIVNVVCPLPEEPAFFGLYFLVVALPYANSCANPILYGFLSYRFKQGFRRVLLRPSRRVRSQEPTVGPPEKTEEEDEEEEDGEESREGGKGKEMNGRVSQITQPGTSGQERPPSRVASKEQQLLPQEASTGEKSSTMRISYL
Sequence of Somatostatin receptor type 1 (Rattus norvegicus, UniProt P28646) (P28646 whole entry): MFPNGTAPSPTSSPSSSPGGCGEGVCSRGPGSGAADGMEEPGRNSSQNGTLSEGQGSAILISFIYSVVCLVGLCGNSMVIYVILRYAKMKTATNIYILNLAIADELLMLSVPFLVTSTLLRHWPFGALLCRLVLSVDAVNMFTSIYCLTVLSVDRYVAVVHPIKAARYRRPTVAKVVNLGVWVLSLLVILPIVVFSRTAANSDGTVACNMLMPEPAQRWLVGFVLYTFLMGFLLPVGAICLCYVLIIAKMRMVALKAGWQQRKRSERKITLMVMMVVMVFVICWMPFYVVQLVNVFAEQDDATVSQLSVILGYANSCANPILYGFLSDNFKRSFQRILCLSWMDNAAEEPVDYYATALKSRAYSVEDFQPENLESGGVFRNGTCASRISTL
Sequence of Somatostatin receptor type 2 (Rattus norvegicus, UniProt P30680) (P30680 whole entry): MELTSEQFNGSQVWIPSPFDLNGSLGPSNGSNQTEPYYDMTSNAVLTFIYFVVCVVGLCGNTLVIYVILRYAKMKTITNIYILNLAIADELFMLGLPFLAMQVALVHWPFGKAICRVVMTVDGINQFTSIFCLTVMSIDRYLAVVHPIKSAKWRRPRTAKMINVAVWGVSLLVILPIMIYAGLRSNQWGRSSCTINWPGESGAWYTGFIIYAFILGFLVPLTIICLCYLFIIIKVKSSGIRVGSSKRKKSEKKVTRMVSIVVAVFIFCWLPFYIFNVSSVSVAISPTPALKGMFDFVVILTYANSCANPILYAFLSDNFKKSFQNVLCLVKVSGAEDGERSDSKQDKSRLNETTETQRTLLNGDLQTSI
Sequence of Somatostatin receptor type 1 (Homo sapiens, UniProt P30872) (P30872 whole entry): as the sequence (P28646 whole entry) above, with P8S, T11S, S16P, G20S, V25G, C26G, S32A, S45A, A385T, S389T counted along it
Sequence of Somatostatin receptor type 5 (P35346 whole entry): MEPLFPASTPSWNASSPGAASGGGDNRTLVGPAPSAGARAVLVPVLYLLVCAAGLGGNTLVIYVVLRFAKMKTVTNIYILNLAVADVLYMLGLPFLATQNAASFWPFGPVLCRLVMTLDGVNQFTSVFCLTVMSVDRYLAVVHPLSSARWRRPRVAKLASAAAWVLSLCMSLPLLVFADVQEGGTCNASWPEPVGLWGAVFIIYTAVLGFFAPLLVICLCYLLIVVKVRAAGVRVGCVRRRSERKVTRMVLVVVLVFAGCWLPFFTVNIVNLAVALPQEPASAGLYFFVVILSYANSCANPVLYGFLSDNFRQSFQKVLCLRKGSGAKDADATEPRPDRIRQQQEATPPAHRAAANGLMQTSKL
Sequence of Somatostatin receptor type 3 (Mus musculus, UniProt P30935) (P30935 whole entry): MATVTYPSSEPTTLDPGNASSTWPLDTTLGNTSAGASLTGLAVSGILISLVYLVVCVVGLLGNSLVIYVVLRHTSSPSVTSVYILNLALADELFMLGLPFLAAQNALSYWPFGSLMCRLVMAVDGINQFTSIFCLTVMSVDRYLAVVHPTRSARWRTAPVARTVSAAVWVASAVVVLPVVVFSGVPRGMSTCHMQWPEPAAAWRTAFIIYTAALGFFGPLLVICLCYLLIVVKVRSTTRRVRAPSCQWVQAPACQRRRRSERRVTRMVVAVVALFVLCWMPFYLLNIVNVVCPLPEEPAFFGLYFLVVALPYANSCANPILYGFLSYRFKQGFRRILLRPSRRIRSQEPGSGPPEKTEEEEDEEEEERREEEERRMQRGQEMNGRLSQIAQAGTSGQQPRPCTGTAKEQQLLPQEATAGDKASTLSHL
Sequence of Somatostatin receptor type 2 (Homo sapiens, UniProt P30874) (P30874 whole entry): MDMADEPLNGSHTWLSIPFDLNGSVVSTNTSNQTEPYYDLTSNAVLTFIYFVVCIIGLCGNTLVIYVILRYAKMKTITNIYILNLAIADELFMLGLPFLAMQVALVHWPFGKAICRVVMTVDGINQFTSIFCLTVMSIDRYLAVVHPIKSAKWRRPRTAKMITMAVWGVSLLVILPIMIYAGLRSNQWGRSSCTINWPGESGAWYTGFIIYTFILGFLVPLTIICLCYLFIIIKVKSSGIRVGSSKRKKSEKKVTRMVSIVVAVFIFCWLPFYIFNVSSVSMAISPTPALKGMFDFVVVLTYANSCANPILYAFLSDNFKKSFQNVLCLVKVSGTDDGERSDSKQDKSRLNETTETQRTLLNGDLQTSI
Sequence of Cytochrome P450 2D6 (P10635 whole entry): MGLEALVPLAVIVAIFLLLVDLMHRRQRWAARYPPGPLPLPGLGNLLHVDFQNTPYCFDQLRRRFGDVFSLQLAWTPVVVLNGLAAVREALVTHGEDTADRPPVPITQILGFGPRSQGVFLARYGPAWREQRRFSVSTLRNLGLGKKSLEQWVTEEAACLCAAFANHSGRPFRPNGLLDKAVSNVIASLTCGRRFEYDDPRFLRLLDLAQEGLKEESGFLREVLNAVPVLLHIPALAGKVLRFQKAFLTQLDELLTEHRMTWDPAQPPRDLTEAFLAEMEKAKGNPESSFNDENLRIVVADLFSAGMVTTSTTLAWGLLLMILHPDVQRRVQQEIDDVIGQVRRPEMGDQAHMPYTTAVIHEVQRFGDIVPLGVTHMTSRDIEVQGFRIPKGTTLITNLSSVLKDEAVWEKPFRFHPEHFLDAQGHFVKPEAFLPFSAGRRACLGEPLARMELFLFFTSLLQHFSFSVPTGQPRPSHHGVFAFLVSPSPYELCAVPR
Sequence of Somatostatin receptor type 4 (P31391 whole entry): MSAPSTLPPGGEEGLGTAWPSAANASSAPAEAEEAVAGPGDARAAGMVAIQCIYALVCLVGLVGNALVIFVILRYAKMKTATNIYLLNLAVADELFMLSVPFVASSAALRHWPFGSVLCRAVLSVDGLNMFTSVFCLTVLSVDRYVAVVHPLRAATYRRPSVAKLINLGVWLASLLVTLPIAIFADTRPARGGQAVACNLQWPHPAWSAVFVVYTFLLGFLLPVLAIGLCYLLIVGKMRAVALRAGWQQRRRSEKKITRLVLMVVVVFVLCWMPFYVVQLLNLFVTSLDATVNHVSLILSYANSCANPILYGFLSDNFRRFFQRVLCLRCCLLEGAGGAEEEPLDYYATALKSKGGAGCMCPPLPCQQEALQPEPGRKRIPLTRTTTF

Kp at 1 h [1]: 2.4 | Kd [2]: 2040 nM | IC50 [3]: > 10000 nM | Kd [4]: 4.9 nM | Ratio [5]: 21 | Ratio [6]: > 150 | Kd [7]: 692 nM | half-life [8]: 1.5 h | Ratio [9]: > 100 | Kd [10]: 7.08 nM | pKb [11]: 7.88 | half-life [12]: 5.6 h | IC50 [13]: 6500 nM | bioavailability [14]: 21% | Kp at 1 h [15]: 0.4 | Kd [16]: 4570 nM | bioavailability [17]: 15% | Kd [18]: 1120 nM | Kd [19]: 427 nM | Kd [20]: 589 nM | Kd [21]: 148 nM | Ratio [22]: > 150 | Kd [23]: 115 nM | Kd [25]: 741 nM
SMILES: COc1ccc(C[C@H](C)CN2C[C@@H]3CCCC[C@@H]3[C@H](C(=O)N3CCN(c4ccc(F)c(F)c4)CC3)C2)cn1.O=C(O)/C=C/C(=O)O
Activity [24]: Non-toxic
